# Measured values as given in ChEMBL document CHEMBL5357066, “Development of Novel Membrane Disrupting Lipoguanidine Compounds Sensitizing Gram-Negative Bacteria to Antibiotics” (ACS Med Chem Lett, 2024).
# Key:
# Klebsiella pneumoniae [1] = test: Synergistic antibacterial activity against […] Klebsiella pneumoniae M6 assessed as rifampicin MIC at <=0.25 times MIC incubated for overnight by microbroth dilution checkerboard assay; type: functional
# How it was run: (§1)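 Checkerboard run under the MIC conditions (TSB, overnight, 37 °C). Antibiotic and lipoguanidine 2-fold series were combined on one plate before bacteria were added. Growth/no-growth was scored as for the MIC (<0.1 OD600). Single-agent MICs were measured on the same plates. Three independent repeats were done.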
# Klebsiella pneumoniae [2] = test: Synergistic antibacterial activity against […] Klebsiella pneumoniae NCTC 13368 assessed as novobiocin MIC at <=0.25 times MIC incubated for overnight by microbroth dilution checkerboard assay; type: functional; how it was run: as §1
# Pseudomonas aeruginosa [3] = test: Synergistic antibacterial activity against Pseudomonas aeruginosa NCTC 13437 assessed as fold change in rifampicin MIC at <=0.25 times MIC incubated for overnight by microbroth dilution checkerboard assay relative to rifampicin alone; type: functional
# How it was run: (§2)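 Checkerboard microdilution in Tryptic Soy Broth, run like the MIC assay. Overnight TSB cultures were back-diluted to OD 0.01 and added 1:1 to the combined two-fold series of both agents, then incubated overnight at 37 °C. Growth/no-growth was called at <0.1 OD600. MICs alone were read on the same plates. FIC index came from the most synergistic well; three independent repeats, mean ± SD.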
# Pseudomonas aeruginosa [4] = test: Antibacterial activity against Pseudomonas aeruginosa NCTC 13437 assessed as bacterial growth inhibition incubated for overnight by microbroth dilution method; type: functional
# How it was run: (§3)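 Broth microdilution in Tryptic Soy Broth. DMSO stocks were diluted in TSB as 2-fold series. Overnight TSB cultures were back-diluted to OD 0.01 and mixed 1:1 with compound. Incubation was overnight at 37 °C. MIC was the lowest concentration without visible growth (<0.1 OD600). DMSO vehicle was checked at equivalent concentrations.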
# Klebsiella pneumoniae [5] = test: Antibacterial activity against Klebsiella pneumoniae M6 assessed as bacterial growth inhibition incubated for overnight by microbroth dilution method
# Erythrocyte = test: Hemolytic activity in human Red blood cells at 512 microg/ml measured after 1 hrs by absorbance based assay; type: toxicity, cell-based; details: dose 512 µg/ml
# How it was run: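 Titrations in PBS were incubated with freshly collected human red blood cells for 1 h at 37 °C. Controls were 0.1% Triton-X-100 (full lysis) and PBS alone (no lysis). After centrifugation, supernatant OD550 was read. % haemolysis = (AP−AB)/(AC−AB)×100. Data are means and standard error of three biological replicates.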
# Pseudomonas aeruginosa [6] = test: Synergistic antibacterial activity against Pseudomonas aeruginosa NCTC 13437 assessed as fold change in novobiocin MIC at <=0.25 times MIC incubated for overnight by microbroth dilution checkerboard assay relative to novobiocin alone; type: functional
# How it was run: (§4)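 Checkerboard microdilution under MIC conditions (TSB, overnight, 37 °C). Two-fold series of each agent were combined on one plate before bacteria were added, and single-agent MICs were measured on the same plate. FIC = sum of combination MIC/alone MIC for each agent, taken from the most synergistic well. Three independent repeats, mean ± SD. ≤0.5 was taken as strong synergy and 0.5–<1 as weak.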
# Pseudomonas aeruginosa [7] = test: Synergistic antibacterial activity against Pseudomonas aeruginosa PAO1 assessed as fold change in rifampicin MIC at <=0.25 times MIC incubated for overnight by microbroth dilution checkerboard assay relative to rifampicin alone; type: functional; how it was run: as §2
# Klebsiella pneumoniae [8] = test: Synergistic antibacterial activity against […] Klebsiella pneumoniae M6 assessed as novobiocin MIC at <=0.25 times MIC incubated for overnight by microbroth dilution checkerboard assay; type: functional; how it was run: as §1
# Escherichia coli [9] = test: Synergistic antibacterial activity against Escherichia coli NCTC 12923 assessed as novobiocin MIC at <=0.25 times MIC incubated for overnight by microbroth dilution checkerboard assay; type: functional; how it was run: as §4
# Klebsiella pneumoniae [10] = test: Synergistic antibacterial activity against Klebsiella pneumoniae M6 assessed as fold change in novobiocin MIC at <=0.25 times MIC incubated for overnight by microbroth dilution checkerboard assay relative to novobiocin alone; type: functional; how it was run: as §4
# Escherichia coli [11] = test: Synergistic antibacterial activity against Escherichia coli NCTC 12923 assessed as fold change in rifampicin MIC at <=0.25 times MIC incubated for overnight by microbroth dilution checkerboard assay relative to rifampicin alone; type: functional; how it was run: as §4
# Acinetobacter baumannii [12] = test: Synergistic antibacterial activity against Acinetobacter baumannii AYE assessed as fold change in novobiocin MIC at <=0.25 times MIC incubated for overnight by microbroth dilution checkerboard assay relative to novobiocin alone; type: functional; how it was run: as §4
# Klebsiella pneumoniae [13] = test: Synergistic antibacterial activity against Klebsiella pneumoniae NCTC 13368 assessed as rifampicin MIC at <=0.25 times MIC incubated for overnight by microbroth dilution checkerboard assay; type: functional; how it was run: as §4
# Acinetobacter baumannii [14] = test: Synergistic antibacterial activity against Acinetobacter baumannii ATCC 17978 assessed as novobiocin MIC at <=0.25 times MIC incubated for overnight by microbroth dilution checkerboard assay; type: functional; how it was run: as §4
# Klebsiella pneumoniae [15] = test: Antibacterial activity against ESBL Klebsiella pneumoniae NCTC 13368 assessed as bacterial growth inhibition incubated for overnight by microbroth dilution method
# Pseudomonas aeruginosa [16] = test: Synergistic antibacterial activity against Pseudomonas aeruginosa PAO1 assessed as rifampicin MIC at <=0.25 times MIC incubated for overnight by microbroth dilution checkerboard assay; type: functional; how it was run: as §2
# Pseudomonas aeruginosa [17] = test: Synergistic antibacterial activity against Pseudomonas aeruginosa NCTC 13437 assessed as novobiocin MIC at <=0.25 times MIC incubated for overnight by microbroth dilution checkerboard assay; type: functional; how it was run: as §2
# Acinetobacter baumannii [18] = test: Synergistic antibacterial activity against Acinetobacter baumannii AYE assessed as fold change in rifampicin MIC at <=0.25 times MIC incubated for overnight by microbroth dilution checkerboard assay relative to rifampicin alone; type: functional; how it was run: as §4
# Escherichia coli [19] = test: Synergistic antibacterial activity against Escherichia coli NCTC 12923 assessed as rifampicin MIC at <=0.25 times MIC incubated for overnight by microbroth dilution checkerboard assay; type: functional; how it was run: as §4
# Acinetobacter baumannii [20] = test: Antibacterial activity against Acinetobacter baumannii AYE assessed as bacterial growth inhibition incubated for overnight by microbroth dilution method; type: functional; how it was run: as §3
# Acinetobacter baumannii [21] = test: Synergistic antibacterial activity against Acinetobacter baumannii AYE assessed as rifampicin MIC at <=0.25 times MIC incubated for overnight by microbroth dilution checkerboard assay; type: functional; how it was run: as §4
# Pseudomonas aeruginosa [22] = test: Antibacterial activity against Pseudomonas aeruginosa PAO1 assessed as bacterial growth inhibition incubated for overnight by microbroth dilution method; type: functional; how it was run: as §3
# Acinetobacter baumannii [23] = test: Antibacterial activity against Acinetobacter baumannii ATCC 17978 assessed as bacterial growth inhibition incubated for overnight by microbroth dilution method; type: functional; how it was run: as §3
# Acinetobacter baumannii [24] = test: Synergistic antibacterial activity against Acinetobacter baumannii ATCC 17978 assessed as fold change in rifampicin MIC at <=0.25 times MIC incubated for overnight by microbroth dilution checkerboard assay relative to rifampicin alone; type: functional; how it was run: as §4
# Pseudomonas aeruginosa [25] = test: Synergistic antibacterial activity against Pseudomonas aeruginosa PAO1 assessed as fold change in novobiocin MIC at <=0.25 times MIC incubated for overnight by microbroth dilution checkerboard assay relative to novobiocin alone; type: functional; how it was run: as §2
# Escherichia coli [26] = test: Synergistic antibacterial activity against Escherichia coli NCTC 12923 assessed as fold change in novobiocin MIC at <=0.25 times MIC incubated for overnight by microbroth dilution checkerboard assay relative to novobiocin alone; type: functional; how it was run: as §4
# Pseudomonas aeruginosa [27] = test: Synergistic antibacterial activity against Pseudomonas aeruginosa NCTC 13437 assessed as rifampicin MIC at <=0.25 times MIC incubated for overnight by microbroth dilution checkerboard assay; type: functional; how it was run: as §2
# Klebsiella pneumoniae [28] = test: Synergistic antibacterial activity against Klebsiella pneumoniae NCTC 13368 assessed as fold change in novobiocin MIC at <=0.25 times MIC incubated for overnight by microbroth dilution checkerboard assay relative to novobiocin alone; type: functional; how it was run: as §4
# Escherichia coli [29] = test: Antibacterial activity against Escherichia coli NCTC 12923 assessed as bacterial growth inhibition incubated for overnight by microbroth dilution method; type: functional; how it was run: as §3
# Klebsiella pneumoniae [30] = test: Synergistic antibacterial activity against Klebsiella pneumoniae NCTC 13368 assessed as fold change in rifampicin MIC at <=0.25 times MIC incubated for overnight by microbroth dilution checkerboard assay relative to rifampicin alone; type: functional; how it was run: as §1
# Acinetobacter baumannii [31] = test: Synergistic antibacterial activity against Acinetobacter baumannii ATCC 17978 assessed as rifampicin MIC at <=0.25 times MIC incubated for overnight by microbroth dilution checkerboard assay; type: functional; how it was run: as §4
# Acinetobacter baumannii [32] = test: Synergistic antibacterial activity against Acinetobacter baumannii ATCC 17978 assessed as fold change in novobiocin MIC at <=0.25 times MIC incubated for overnight by microbroth dilution checkerboard assay relative to novobiocin alone; type: functional; how it was run: as §4
# Pseudomonas aeruginosa [33] = test: Synergistic antibacterial activity against Pseudomonas aeruginosa PAO1 assessed as novobiocin MIC at <=0.25 times MIC incubated for overnight by microbroth dilution checkerboard assay; type: functional; how it was run: as §2
# Acinetobacter baumannii [34] = test: Synergistic antibacterial activity against Acinetobacter baumannii AYE assessed as novobiocin MIC at <=0.25 times MIC incubated for overnight by microbroth dilution checkerboard assay; type: functional; how it was run: as §4
smiles,measurement,setting,value
CCCCCCCCCCNC(=N)NCCCCNC(=N)N,MIC,Klebsiella pneumoniae [1],≤ 0.125 µg/mL
same,MIC,Klebsiella pneumoniae [2],8 µg/mL
same,fold change (FC),Pseudomonas aeruginosa [3],>=4
same,MIC,Pseudomonas aeruginosa [4],> 128 µg/mL
same,MIC,Klebsiella pneumoniae [5],> 128 µg/mL
same,Activity,Erythrocyte,Toxic
same,fold change (FC),Pseudomonas aeruginosa [6],>=4
same,fold change (FC),Pseudomonas aeruginosa [7],>=4
same,MIC,Klebsiella pneumoniae [8],1 µg/mL
same,MIC,Escherichia coli [9],2 µg/mL
same,fold change (FC),Klebsiella pneumoniae [10],>=4
same,fold change (FC),Escherichia coli [11],>=4
same,fold change (FC),Acinetobacter baumannii [12],>=4
same,MIC,Klebsiella pneumoniae [13],≤ 0.125 µg/mL
same,MIC,Acinetobacter baumannii [14],0.125 µg/mL
same,MIC,Klebsiella pneumoniae [15],> 128 µg/mL
same,MIC,Pseudomonas aeruginosa [16],2 µg/mL
same,MIC,Pseudomonas aeruginosa [17],4 µg/mL
same,fold change (FC),Acinetobacter baumannii [18],>=4
same,MIC,Escherichia coli [19],≤ 0.125 µg/mL
same,MIC,Acinetobacter baumannii [20],> 128 µg/mL
same,MIC,Acinetobacter baumannii [21],≤ 0.125 µg/mL
same,MIC,Pseudomonas aeruginosa [22],64 µg/mL
same,MIC,Acinetobacter baumannii [23],> 128 µg/mL
same,fold change (FC),Acinetobacter baumannii [24],>=4
same,fold change (FC),Pseudomonas aeruginosa [25],>=4
same,fold change (FC),Escherichia coli [26],>=4
same,MIC,Pseudomonas aeruginosa [27],≤ 0.125 µg/mL
same,fold change (FC),Klebsiella pneumoniae [28],>=4
same,MIC,Escherichia coli [29],64 µg/mL
same,fold change (FC),Klebsiella pneumoniae [30],>=4
same,MIC,Acinetobacter baumannii [31],≤ 0.125 µg/mL
same,fold change (FC),Acinetobacter baumannii [32],>=4
same,MIC,Pseudomonas aeruginosa [33],4 µg/mL
same,MIC,Acinetobacter baumannii [34],0.125 µg/mL
